# Laboratory results as given in ChEMBL document CHEMBL1144439, “A novel class of in vivo active anticancer agents: achiral seco-amino- and seco-hydroxycyclopropylbenz[e]indolone (seco-CBI) analogues of the duocarmycins and CC-1065” (J Med Chem, 2005).
# pIC50: −log10 of the molar value.
# Legend:
# L1210 = assay: The concentration required for inhibiting the growth of the murine L1210 leukemia cells by 50%; format: functional, cell-based; settings: Mus musculus
# Procedure, shortened: (§1)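 MTT growth inhibition in murine lines grown in DMEM with 10% FBS, HEPES, glutamine, pen/strep at 37 °C, 5% CO2. Seeded 80 000 cells/well, continuous drug exposure (DMSO stock diluted in DMEM) for 72 h, quadruplicate wells per concentration. MTT added for 4 h, formazan dissolved in acid 2-propanol, read at 570 nm (reference 630 nm). IC50 extrapolated from averaged absorbance curves.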
# [1] = The concentration required for inhibiting the growth of the murine B16-F0 melanoma cells by 50%; format: functional; settings: Mus musculus, B16F0; procedure, shortened: as §1
# K562 [2] = assay: The concentration required for inhibiting the growth of the human K562 chronic myeloid leukemia cells by 50%; format: functional, cell-based
# Procedure, shortened: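 Drug exposure was […] in the dark, then cells were washed and plated at 10⁴ cells/well, eight wells per sample, and incubated 4 days. MTT was added for 5 h, formazan dissolved in DMSO and read at 550 nm.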
# P815 = assay: The concentration required for inhibiting the growth of the murine P815 mastocytoma cells by 50%; format: functional, cell-based; settings: Mus musculus
# Procedure, shortened: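 P815 cells grown in DMEM with 10% FBS, HEPES, glutamine and pen/strep, seeded at 80 000 cells/well. Drug in DMSO/DMEM was added to final concentrations from 1.0 × 10^-12 to 1.0 × 10^-4 M, continuous for 72 h at 37 °C, 5% CO2, in quadruplicate. MTT was added for 4 h and solubilised in acid 2-propanol, read at 570/630 nm. IC50 was extrapolated from mean absorbance curves.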
# CAKI-1 = assay: Concentration required to kill 50% of human CAKI-1 renal cancer cells; format: functional
# Procedure, shortened: (§2)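 NCI 60-cell-line human tumour panel. Continuous 48 h drug exposure, then sulforhodamine B assay for cell viability. […] GI50 and TGI are generated from the same curves.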
# HCT-15 = assay: Concentration required to kill 50% of human HCT-15 colon cancer cells; format: functional; procedure, shortened: as §2
# MDA-N = assay: Concentration required to kill 50% of human MDA-N breast cancer cells; format: functional; procedure, shortened: as §2
# PC-3 = assay: Concentration required to kill 50% of human PC-3 prostate cancer cells; format: functional; procedure, shortened: as §2
# RXF 393 = assay: Concentration required to kill 50% of human RXF 393 renal cancer cells; format: functional; procedure, shortened: as §2
# COLO 205 = assay: Concentration required to kill 50% of human COLO 205 colon cancer cells; format: functional; procedure, shortened: as §2
# HCC 2998 = assay: Concentration required to kill 50% of human HCC2998 colon cancer cells; format: functional; procedure, shortened: as §2
# Hs-578T = assay: Concentration required to kill 50% of human Hs 578.T breast cancer cells; format: functional; procedure, shortened: as §2
# IGROV-1 = assay: Concentration required to kill 50% of human IGROV1 ovarian cancer cells; format: functional; procedure, shortened: as §2
# DU-145 = assay: Concentration required to kill 50% of human DU-145 prostate cancer cells; format: functional; procedure, shortened: as §2
# OVCAR-3 = assay: Concentration required to kill 50% of human OVCAR-3 ovarian cancer cells; format: functional; procedure, shortened: as §2
# OVCAR-5 = assay: Concentration required to kill 50% of human OVCAR-5 ovarian cancer cells; format: functional; procedure, shortened: as §2
# OVCAR-8 = assay: Concentration required to kill 50% of human OVCAR-8 ovarian cancer cells; format: functional; procedure, shortened: as §2
# SK-OV-3 = assay: Concentration required to kill 50% of human SK-OV-3 ovarian cancer cells; format: functional; procedure, shortened: as §2
# NCI/ADR-RES = assay: Concentration required to kill 50% of human NCI/ADR-RES breast cancer cells; format: functional; procedure, shortened: as §2
# MDA-MB-231 = assay: Concentration required to kill 50% of human MDA-MB-231/ATCC breast cancer cells; format: functional; procedure, shortened: as §2
# EKVX = assay: Concentration required to kill 50% of human EKVX non-small cell lung cancer cells; format: functional; procedure, shortened: as §2
# HOP-62 = assay: Concentration required to kill 50% of human HOP-62 non-small cell lung cancer cells; format: functional; procedure, shortened: as §2
# HOP-92 = assay: Concentration required to kill 50% of human HOP-92 non-small cell lung cancer cells; format: functional; procedure, shortened: as §2
# NCI-H23 = assay: Concentration required to kill 50% of human NCI-H23 non-small cell lung cancer cells; format: functional; procedure, shortened: as §2
# NCI-H226 = assay: Concentration required to kill 50% of human NCI-H226 non-small cell lung cancer cells; format: functional; procedure, shortened: as §2
# NCI-H460 = assay: Concentration required to kill 50% of human NCI-H460 non-small cell lung cancer cells; format: functional; procedure, shortened: as §2
# NCI-H522 = assay: Concentration required to kill 50% of human NCI-H522 non-small cell lung cancer cells; format: functional; procedure, shortened: as §2
# A549 = assay: Concentration required to kill 50% of human A549/ATCC non-small cell lung cancer cells; format: functional; procedure, shortened: as §2
# NCI-H322M = assay: Concentration required to kill 50% of human NCI-H322M non-small cell lung cancer cells; format: functional; procedure, shortened: as §2
# HL-60 = assay: Concentration required to kill 50% of human HL-60 leukemia cells; format: functional; procedure, shortened: as §2
# K562 [3] = assay: Concentration required to kill 50% of human K-562 leukemia cells; format: functional; procedure, shortened: as §2
# MOLT-4 = assay: Concentration required to kill 50% of human MOLT-4 leukemia cells; format: functional; procedure, shortened: as §2
# [4] = Concentration required to kill 50% of human U-251 CNS cancer cells; format: functional
# Procedure, shortened: (§3)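 NCI 60-cell human cancer panel run at the National Cancer Institute. Cells exposed to compound for 48 h, with a sulforhodamine B read-out.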
# UACC-62 = assay: Concentration required to kill 50% of human UACC-62 melanoma cells; format: functional; procedure, shortened: as §3
# ACHN = assay: Concentration required to kill 50% of human ACHN renal cancer cells; format: functional; procedure, shortened: as §2
# HT-29 = assay: Concentration required to kill 50% of human HT-29 colon cancer cells; format: functional; procedure, shortened: as §2
# KM12 = assay: Concentration required to kill 50% of human KM12 colon cancer cells; format: functional; procedure, shortened: as §2
# LOX IMVI = assay: Concentration required to kill 50% of human LOX IMVI melanoma cells; format: functional; procedure, shortened: as §2
# Malme-3M = assay: Concentration required to kill 50% of human MALME-3M melanoma cells; format: functional; procedure, shortened: as §2
# SF-268 = assay: Concentration required to kill 50% of human SF-268 CNS cancer cells; format: functional; procedure, shortened: as §2
# SF-295 = assay: Concentration required to kill 50% of human SF-295 CNS cancer cells; format: functional; procedure, shortened: as §2
# SF-539 = assay: Concentration required to kill 50% of human SF-539 CNS cancer cells; format: functional; procedure, shortened: as §2
# SK-MEL-2 = assay: Concentration required to kill 50% of human SK-MEL-2 melanoma cells; format: functional; procedure, shortened: as §2
# SK-MEL-5 = assay: Concentration required to kill 50% of human SK-MEL-5 melanoma cells; format: functional; procedure, shortened: as §2
# SNB-19 = assay: Concentration required to kill 50% of human SNB-19 CNS cancer cells; format: functional; procedure, shortened: as §2
# 786-0 = assay: Concentration required to kill 50% of human 786-0 renal cancer cells; format: functional; procedure, shortened: as §2
# A498 = assay: Concentration required to kill 50% of human A-498 renal cancer cells; format: functional; procedure, shortened: as §2
# MCF7S = assay: Concentration required to kill 50% of human MCF-7 breast cancer cells; format: functional; procedure, shortened: as §2
# [5] = Concentration required to kill 50% of human RPMI-8226 leukemia cells; format: functional; procedure, shortened: as §2
# SK-MEL-28 = assay: Concentration required to kill 50% of human SK-MEL-28 melanoma cells; format: functional; procedure, shortened: as §2
# SN12C = assay: Concentration required to kill 50% of human SN12C renal cancer cells; format: functional; procedure, shortened: as §2
# TK-10 = assay: Concentration required to kill 50% of human TK-10 renal cancer cells; format: functional; procedure, shortened: as §3
# UO-31 = assay: Concentration required to kill 50% of human UO-31 renal cancer cells; format: functional; procedure, shortened: as §3
# [6] = Concentration required to kill 50% of human T-47D breast cancer cells; format: functional, Cancer cell lines; procedure, shortened: as §3
# BT-549 = assay: Concentration required to kill 50% of human BT-549 breast cancer cells; format: functional; procedure, shortened: as §2
# HCT-116 = assay: Concentration required to kill 50% of human HCT116 colon cancer cells; format: functional; procedure, shortened: as §2
# SNB-75 = assay: Concentration required to kill 50% of human SNB-75 CNS cancer cells; format: functional; procedure, shortened: as §2
# SW-620 = assay: Concentration required to kill 50% of human SW-620 colon cancer cells; format: functional; procedure, shortened: as §2
# OVCAR-4 = assay: Concentration required to kill 50% of human OVCAR-4 ovarian cancer cells; format: functional; procedure, shortened: as §2
structure (smiles),measurement,setting,value
Nc1cc(NC(=O)c2cc3cc(NC(=O)c4cc5ccccc5o4)ccc3[nH]2)c(CCCl)c2ccccc12,pIC50,L1210,7.06
same,pIC50,[1],7.37
COc1cc2cc(C(=O)Nc3cc(N)c4ccccc4c3CCO)[nH]c2c(OC)c1OC,pIC50,L1210,4.39
same,pIC50,[1],4.22
COc1cc2cc(C(=O)Nc3cc(NCc4ccccc4)c4ccccc4c3CCCl)[nH]c2c(OC)c1OC,pIC50,[1],5.27
COc1cc2cc(C(=O)Nc3cc(O)c4ccccc4c3CCCl)[nH]c2c(OC)c1OC,pIC50,K562 [2],6.82
same,pIC50,P815,7.60
same,pIC50,L1210,7.26
same,pIC50,[1],7.57
COc1ccc2[nH]c(C(=O)Nc3cc(N)c4ccccc4c3CCCl)cc2c1,pIC50,L1210,6.41
same,pIC50,[1],6.59
COc1cc2cc(C(=O)Nc3cc(N)c4ccccc4c3CCCl)[nH]c2c(OC)c1OC [CENTANAMYCIN],Log 10 LC50,CAKI-1,>-4.3
same,Log 10 LC50,HCT-15,>-4.3
same,Log 10 LC50,MDA-N,>-4.3
same,Log 10 LC50,PC-3,-4.81
same,Log 10 LC50,RXF 393,-6.86
same,Log 10 LC50,COLO 205,-4.69
same,Log 10 LC50,HCC 2998,-6.65
same,Log 10 LC50,Hs-578T,>-4.3
same,Log 10 LC50,IGROV-1,>-4.3
same,Log 10 LC50,DU-145,>-4.3
same,Log 10 LC50,OVCAR-3,>-4.3
same,Log 10 LC50,OVCAR-5,-4.43
same,Log 10 LC50,OVCAR-8,-4.69
same,Log 10 LC50,SK-OV-3,>-4.3
same,Log 10 LC50,NCI/ADR-RES,-4.33
same,Log 10 LC50,MDA-MB-231,-4.58
same,Log 10 LC50,EKVX,-4.73
same,Log 10 LC50,HOP-62,>-4.3
same,Log 10 LC50,HOP-92,-4.42
same,Log 10 LC50,NCI-H23,-5.07
same,Log 10 LC50,NCI-H226,>-4.3
same,Log 10 LC50,NCI-H460,-4.81
same,Log 10 LC50,NCI-H522,-5.53
same,Log 10 LC50,A549,>-4.3
same,Log 10 LC50,NCI-H322M,>-4.3
same,Log 10 LC50,HL-60,>-4.3
same,Log 10 LC50,K562 [3],>-4.3
same,Log 10 LC50,MOLT-4,>-4.3
same,Log 10 LC50,[4],-5.21
same,Log 10 LC50,UACC-62,-6.49
same,Log 10 LC50,ACHN,>-4.3
same,Log 10 LC50,HT-29,-4.41
same,Log 10 LC50,KM12,>-4.3
same,Log 10 LC50,LOX IMVI,-4.75
same,pIC50,K562 [2],7.35
same,pIC50,L1210,6.74
same,Log 10 LC50,Malme-3M,>-4.3
same,Log 10 LC50,SF-268,>-4.3
same,Log 10 LC50,SF-295,>-4.3
same,Log 10 LC50,SF-539,>-4.3
same,Log 10 LC50,SK-MEL-2,-6.74
same,Log 10 LC50,SK-MEL-5,-4.85
same,Log 10 LC50,SNB-19,>-4.3
same,Log 10 LC50,786-0,-4.58
same,Log 10 LC50,A498,>-4.3
same,Log 10 LC50,MCF7S,-4.54
same,Log 10 LC50,[5],>-4.3
same,Log 10 LC50,SK-MEL-28,>-4.3
same,Log 10 LC50,SN12C,-5.65
same,Log 10 LC50,TK-10,-4.33
same,Log 10 LC50,UO-31,>-4.3
same,Log 10 LC50,[6],>-4.3
same,Log 10 LC50,BT-549,-5.76
same,Log 10 LC50,HCT-116,-4.67
same,pIC50,[1],6.82
same,Log 10 LC50,SNB-75,-5.78
same,Log 10 LC50,SW-620,>-4.3
same,Log 10 LC50,OVCAR-4,>-4.3
